Broadly, the IC50 is the concentration at which inhibition is half-maximal.

Molecules are shown by their SMILES.

In BindingDB's records for doi:10.1021/acsmedchemlett.0c00095 (Gilead Sciences, 2020) one finds IC50 data, which are given here for 14 molecules.

Sequence of Phosphatidylinositol 3-kinase regulatory subunit alpha/4,5-bisphosphate 3-kinase catalytic subunit beta isoform (P27986 whole entry, canonical isoform): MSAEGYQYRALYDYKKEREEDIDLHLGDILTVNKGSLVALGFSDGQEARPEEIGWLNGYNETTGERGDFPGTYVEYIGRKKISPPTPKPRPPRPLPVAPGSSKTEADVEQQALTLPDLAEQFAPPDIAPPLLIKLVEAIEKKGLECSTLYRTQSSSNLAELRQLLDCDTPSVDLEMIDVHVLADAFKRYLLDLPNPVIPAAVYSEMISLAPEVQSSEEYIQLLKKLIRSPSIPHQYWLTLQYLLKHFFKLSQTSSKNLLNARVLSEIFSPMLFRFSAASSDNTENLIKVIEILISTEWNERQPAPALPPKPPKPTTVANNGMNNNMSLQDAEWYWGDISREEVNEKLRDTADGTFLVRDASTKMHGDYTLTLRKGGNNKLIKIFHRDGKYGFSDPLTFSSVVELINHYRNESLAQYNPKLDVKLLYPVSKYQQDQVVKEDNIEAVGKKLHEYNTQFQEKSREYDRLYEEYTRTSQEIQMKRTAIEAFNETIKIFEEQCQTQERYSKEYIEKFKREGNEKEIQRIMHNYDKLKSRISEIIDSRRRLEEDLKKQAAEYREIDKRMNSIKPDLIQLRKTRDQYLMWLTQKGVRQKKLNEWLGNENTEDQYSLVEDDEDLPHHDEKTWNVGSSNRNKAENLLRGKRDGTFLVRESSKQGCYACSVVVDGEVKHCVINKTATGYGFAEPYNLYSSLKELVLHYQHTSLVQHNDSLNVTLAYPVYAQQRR
Sequence of Phosphatidylinositol 3-kinase regulatory subunit alpha/4,5-bisphosphate 3-kinase catalytic subunit beta isoform (P42338 whole entry, canonical isoform): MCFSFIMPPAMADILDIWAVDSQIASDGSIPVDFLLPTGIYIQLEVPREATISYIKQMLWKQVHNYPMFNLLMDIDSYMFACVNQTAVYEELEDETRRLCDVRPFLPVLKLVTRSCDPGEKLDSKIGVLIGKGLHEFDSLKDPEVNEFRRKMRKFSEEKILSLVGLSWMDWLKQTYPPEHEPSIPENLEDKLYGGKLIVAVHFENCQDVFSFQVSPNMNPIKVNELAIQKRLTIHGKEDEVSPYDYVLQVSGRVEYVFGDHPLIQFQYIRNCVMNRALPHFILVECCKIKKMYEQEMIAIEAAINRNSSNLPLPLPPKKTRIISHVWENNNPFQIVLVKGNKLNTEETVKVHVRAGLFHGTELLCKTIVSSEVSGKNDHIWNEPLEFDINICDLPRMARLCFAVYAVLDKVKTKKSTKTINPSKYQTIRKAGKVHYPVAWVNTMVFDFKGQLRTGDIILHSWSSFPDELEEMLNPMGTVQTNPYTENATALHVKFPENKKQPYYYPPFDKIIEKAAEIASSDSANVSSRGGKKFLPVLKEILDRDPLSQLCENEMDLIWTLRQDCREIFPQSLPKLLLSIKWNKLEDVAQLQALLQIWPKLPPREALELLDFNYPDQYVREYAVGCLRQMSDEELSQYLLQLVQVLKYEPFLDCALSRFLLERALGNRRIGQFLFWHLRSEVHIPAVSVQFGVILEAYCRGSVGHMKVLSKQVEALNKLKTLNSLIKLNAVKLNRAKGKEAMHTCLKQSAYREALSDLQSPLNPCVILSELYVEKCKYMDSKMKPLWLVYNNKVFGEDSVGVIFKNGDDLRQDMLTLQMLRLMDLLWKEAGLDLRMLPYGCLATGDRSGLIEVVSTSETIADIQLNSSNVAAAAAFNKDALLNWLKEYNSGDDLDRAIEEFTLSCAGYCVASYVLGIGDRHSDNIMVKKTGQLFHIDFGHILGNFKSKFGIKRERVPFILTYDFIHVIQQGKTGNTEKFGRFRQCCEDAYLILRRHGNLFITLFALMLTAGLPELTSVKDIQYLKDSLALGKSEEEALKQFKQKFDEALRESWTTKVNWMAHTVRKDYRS

This experiment concerns the target Phosphatidylinositol 3-kinase regulatory subunit alpha/4,5-bisphosphate 3-kinase catalytic subunit beta isoform (Homo sapiens, UniProt P27986+P42338). In words: Inhibition of recombinant human full-length N-terminal His6-tagged p110beta/human recombinant full-length untagged p85alpha expressed in baculovirus infected Sf21 insect cells using PIP2 as substrate after 30 mins in presence of ATP at 2xKm concentration by TR-FRET assay. The method in brief:
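Class I PI3K isoforms assayed in vitro for kinase inhibition with ATP at 2Km steady-state concentration; IC50 values averaged over at least 2 determinations.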
In general terms: In TR-FRET formats the signal depends on donor and acceptor labels being close together.
As to `Cc1nc2c(-c3nnc[nH]3)cc(-c3cc(N)ncc3F)cc2n1-c1ccnc2c(F)ccc(F)c12` [US10227350, Compound 76], the IC50 is 50 nM.
In the case of `Cc1cc(-c2cc(-c3nnc[nH]3)c3nc(C)n(-c4ccnc5c(F)ccc(F)c45)c3c2)cc(N)n1` [US10227350, Compound 90] it was 341 nM; in that of `Cc1nc2c(-c3nnc[nH]3)cc(-c3ccnc(C(F)F)c3)cc2n1-c1ccnc2c(F)ccc(F)c12` [US10227350, Compound 43], 30 nM.
In the case of `Cc1nc2c(-c3nnc[nH]3)cc(-c3ccncc3)cc2n1-c1ccnc2c(F)ccc(F)c12` [US10227350, Compound 140] it was 6 nM; in that of `Clc1cccc2c(-n3cnc4c(-c5nnc[nH]5)cc(-c5ccncc5)cc43)ccnc12`, 5 nM; in that of `Cc1nc2c(-c3nnc[nH]3)cc(-c3ccnc(C#N)c3)cc2n1-c1ccnc2c(F)ccc(F)c12` [US10227350, Compound 113], 4 nM.
On to `Cc1nccc(-c2cc(-c3nnc[nH]3)c3nc(C)n(-c4ccnc5c(F)ccc(F)c45)c3c2)n1` [US10227350, Compound 156], for which the IC50 amounted to 12 nM.
In the case of `Cc1nc2c(-c3nnc[nH]3)cc(-c3c(F)cnc(N)c3F)cc2n1-c1ccnc2c(F)ccc(F)c12` [US10227350, Compound 100] it was 321 nM; in that of `Cc1nc2c(-c3nnc[nH]3)cc(-c3ccnc(Cl)c3)cc2n1-c1ccnc2c(F)ccc(F)c12` [US10227350, Compound 158], 7 nM.
In the case of `Clc1cccc2c(-n3cnc4c(-c5nnc[nH]5)cc(N5CCOCC5)cc43)ccnc12` [US10214519, Example 111] it was 3 nM; in that of `CNc1nccc(-c2cc(-c3nnc[nH]3)c3nc(C)n(-c4ccnc5c(F)ccc(F)c45)c3c2)c1F` [US10227350, Compound 77], 1400 nM.
In the case of `Cc1nc2c(-c3nnc[nH]3)cc(-c3ccnc(N)c3)cc2n1-c1ccnc2c(F)ccc(F)c12` [US10227350, Compound 104] it was 10 nM; in that of `Cc1cc(-c2cc(-c3nnc[nH]3)c3nc(C)n(-c4ccnc5c(F)ccc(F)c45)c3c2)ncn1` [US10227350, Compound 155], 62 nM; in that of `Cc1nc2c(-c3nnc[nH]3)cc(-c3ccnc(N)c3Cl)cc2n1-c1ccnc2c(F)ccc(F)c12` [US10227350, Compound 91], 19 nM.
